Source: publication PMC7717452 (Journal of Enzyme Inhibition and Medicinal Chemistry, 2020)
“And” between values parts separate entries of the source, which are not always exact repeats. Identical values can stand only once. Like-named read-outs stand apart in the source and are kept apart here. One block for each molecule: values may come before it.

What was measured:
[1] = molecular target: T1, LiTryS (Leishmania infantum trypanothione synthetase) (Leishmania infantum, UniProt A4I2Z3); assay: TryS activity end-point assay; type: biochemical; conditions: for IC50: ± 2σ, ∼30 assumed for 50 ± 5% inhibition at 30 µM; for % TryS inhibition at 30 µM, LiTryS: NA = not active (enzyme activity > 95%)
T1 sequence (A4I2Z3 1-652): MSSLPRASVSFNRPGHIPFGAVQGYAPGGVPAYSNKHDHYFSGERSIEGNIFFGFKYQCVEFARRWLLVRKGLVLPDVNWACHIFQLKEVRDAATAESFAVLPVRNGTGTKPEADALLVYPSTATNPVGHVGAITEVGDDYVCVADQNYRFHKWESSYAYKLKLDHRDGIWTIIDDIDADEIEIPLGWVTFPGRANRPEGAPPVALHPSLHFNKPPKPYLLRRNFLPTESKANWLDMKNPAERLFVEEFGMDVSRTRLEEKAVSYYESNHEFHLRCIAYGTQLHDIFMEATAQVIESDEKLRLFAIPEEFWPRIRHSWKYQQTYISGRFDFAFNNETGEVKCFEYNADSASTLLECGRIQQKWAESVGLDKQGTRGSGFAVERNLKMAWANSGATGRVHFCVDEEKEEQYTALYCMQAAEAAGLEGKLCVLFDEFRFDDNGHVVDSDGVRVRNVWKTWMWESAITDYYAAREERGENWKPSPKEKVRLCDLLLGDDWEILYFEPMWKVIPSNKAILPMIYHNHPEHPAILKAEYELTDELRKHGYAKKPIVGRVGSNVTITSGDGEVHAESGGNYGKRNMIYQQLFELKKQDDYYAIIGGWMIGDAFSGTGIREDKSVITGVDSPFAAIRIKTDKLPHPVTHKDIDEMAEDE
How it was run: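 Recombinant TryS end-point assay in 100 mM HEPES pH 7.4 with 5 mM DTT, 10 mM MgSO4 and 0.5 mM EDTA. ATP was 150 µM and spermidine 2 mM. GSH was 0.25 mM for LiTryS, 0.05 mM for TbTryS and 0.57 mM for TcTryS. Enzyme started the reaction and BIOMOL Green stopped it after 15 min. A650 was read after 20 min at room temperature. Values were corrected with no-enzyme blanks and for compound interference with phosphate. At least quadruplicates; IC50 is given ± 2σn-1.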

[2] = tested on: L. braziliensis amastigotes; assay: Macrophage infection assay, L. braziliensis amastigotes; type: cell-based, Leishmania braziliensis; conditions: 24 h; for activity at 10 µM: Leishmania braziliensis, Macrophage, read-out: % infection by L. braziliensis at 10 µM
How it was run: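 J774 macrophages were plated on coverslips at 1 × 10^5 cells/mL in DMEM with 1% FBS. They were infected with stationary-phase L. braziliensis promastigotes (MHOM/BR/01/BA788; 1:20) for 2 h at room temperature, then 22 h at 35 °C. After washing, cells got test compound (5 or 10 µM, or 10–0.01 µM) in 1% DMSO for 24 h at 37 °C and 5% CO2. Cells were EtOH-fixed and DAPI-stained, and 100–200 macrophages were imaged. % infected cells is relative to DMSO.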

[3] = Cytotoxicity assay; type: cell-based, mouse; conditions: mouse, J774 macrophages (ATCC TIB67), non-infected
How it was run: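 J774 mouse macrophages were grown in DMEM with 10% FBS and penicillin/streptomycin at 37 °C in humidified 5% CO2. Cells were seeded at 6 × 10^4 cells/mL and exposed the next day for 24 h to test compound at 100 to 0.001 µM (200 µM for one compound). The WST-1 signal was read at A450. % cytotoxicity was calculated against DMSO-treated and untreated cells, and CC50 is given ± σn–1.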

IC50 ([1]; IC50 value, LiTryS): 30 µM and ~30 µM
Structure (SMILES): CC(C)(C)OC(=O)N1CCN(C(=O)CN2C(=O)Cc3c([nH]c4ccc(Br)cc34)-c3ccc(Cl)cc32)CC1 [Compound 22]

IC50 ([1]; read-out: IC50 value, LiTryS): ~30 µM
Structure (SMILES): O=C1Cc2c([nH]c3ccc(Br)cc23)-c2ccc(Cl)cc2N1CCO [Compound 2]

IC50 ([1]; IC50 value, LiTryS): ~30 µM
Structure (SMILES): O=C(CN1C(=O)Cc2c([nH]c3ccc(Br)cc23)-c2ccc(Cl)cc21)NC1=NCCS1 [Compound 17]

IC50 ([1]; IC50 value, LiTryS): 0.5 ± 0.2 µM
Structure (SMILES): O=C(CN1C(=O)Cc2c([nH]c3ccc(Br)cc23)-c2ccc(Cl)cc21)N1CCCC1 [Compound 25]
activity at 10 µM [2]: 68 ± 8%
cytotoxicity at 24 h, 100 µM [3]: 69%

Structure (SMILES): NCCNC(=O)CN1C(=O)Cc2c([nH]c3ccc(Br)cc23)-c2ccc(Cl)cc21 [Compound 27]
activity at 10 µM [2]: 68 ± 1%
cytotoxicity at 24 h, 100 µM [3]: 36 ± 1%

IC50 ([1]; IC50 value, LiTryS): 4 ± 0.5 µM
Structure (SMILES): NNC(=O)CN1C(=O)Cc2c([nH]c3ccc(Br)cc23)-c2ccc(Cl)cc21 [Compound 8]

IC50 ([1]; IC50 value, LiTryS): 1.1 ± 0.3 µM
Structure (SMILES): CN1CCN(CCNC(=O)CN2C(=O)Cc3c([nH]c4ccc(Br)cc34)-c3ccc(Cl)cc32)CC1 [Compound 33]

IC50 ([1]; IC50 value, LiTryS): 3 ± 0.7 µM
Structure (SMILES): COC(=O)CN1C(=O)Cc2c([nH]c3ccc(Br)cc23)-c2ccc(Cl)cc21 [Compound 4]

IC50 ([1]; IC50 value, LiTryS): 0.4 ± 0.1 µM
Structure (SMILES): NCCCCNC(=O)CN1C(=O)Cc2c([nH]c3ccc(Br)cc23)-c2ccc(Cl)cc21 [Compound 35]
activity at 10 µM [2]: 116 ± 3%
cytotoxicity at 24 h, 100 µM [3]: 0%

% TryS inhibition at 30 µM, LiTryS [1]: inactive
Structure (SMILES): O=C(O)CN1C(=O)Cc2c([nH]c3ccc(Br)cc23)-c2ccc(Cl)cc21 [Compound 3]

IC50 ([1]; IC50 value, LiTryS): 0.8 ± 0.1 µM
Structure (SMILES): CNC(=O)CN1C(=O)Cc2c([nH]c3ccc(Br)cc23)-c2ccc(Cl)cc21 [Compound 9]
activity at 10 µM [2]: 107 ± 2%
cytotoxicity at 24 h, 100 µM [3]: 93 ± 4%

IC50 ([1]; IC50 value, LiTryS): 2.3 ± 0.4 µM
Structure (SMILES): CC(C)(C)NC(=O)CN1C(=O)Cc2c([nH]c3ccc(Br)cc23)-c2ccc(Cl)cc21 [Compound 15]
activity at 10 µM [2]: 104 ± 1%
cytotoxicity at 24 h, 100 µM [3]: 48 ± 8%

% TryS inhibition at 30 µM, LiTryS [1]: 38.6 ± 1.3%
Structure (SMILES): O=C(CN1C(=O)Cc2c([nH]c3ccc(Br)cc23)-c2ccc(Cl)cc21)N1CCCCC1 [Compound 24, 9-Bromo-3-chloro-5-[2-oxo-2-(piperidin-1-yl)ethyl]-7,12-dihydrobenzo[2,3]azepino-[4,5-b]indol-6(5H)-one]

IC50 ([1]; IC50 value, LiTryS): 3.3 ± 0.1 µM
Structure (SMILES): O=C(CN1C(=O)Cc2c([nH]c3ccc(Br)cc23)-c2ccc(Cl)cc21)NCCN1CCOCC1 [Compound 30]

IC50 ([1]; IC50 value, LiTryS): 5.2 ± 0.4 µM
Structure (SMILES): O=C(CN1C(=O)Cc2c([nH]c3ccc(Br)cc23)-c2ccc(Cl)cc21)NC(CO)(CO)CO [Compound 14]

IC50 ([1]; IC50 value, LiTryS): 1.5 ± 0.2 µM
Structure (SMILES): CCNC(=O)CN1C(=O)Cc2c([nH]c3ccc(Br)cc23)-c2ccc(Cl)cc21 [Compound 11]

% TryS inhibition at 30 µM, LiTryS [1]: 36.7 ± 5.9%
Structure (SMILES): CC(C)(C)OC(=O)NCCNC(=O)CN1C(=O)Cc2c([nH]c3ccc(Br)cc23)-c2ccc(Cl)cc21 [Compound 29]

IC50 ([1]; IC50 value, LiTryS): 0.5 µM
Structure (SMILES): CN(C)C(=O)CN1C(=O)Cc2c([nH]c3ccc(Br)cc23)-c2ccc(Cl)cc21 [Compound 10]
% infection by L. braziliensis at 5 µM ([2]; 5 µM, relative to infected non-treated macrophages): 72 ± 4 at 5 µM %
cytotoxicity at 24 h, 100 µM [3]: 21 ± 1%

IC50 ([1]; IC50 value, LiTryS): 0.6 ± 0.1 µM
Structure (SMILES): O=C(CN1C(=O)Cc2c([nH]c3ccc(Br)cc23)-c2ccc(Cl)cc21)NCCN1CCNCC1 [Compound 32]
activity at 10 µM [2]: 139 ± 2%
cytotoxicity at 24 h, 100 µM [3]: 24 ± 3%

IC50 ([1]; IC50 value, LiTryS): 2.3 ± 0.3 µM
Structure (SMILES): O=C(CN1C(=O)Cc2c([nH]c3ccc(Br)cc23)-c2ccc(Cl)cc21)NCCO [Compound 13]

IC50 ([1]; IC50 value, LiTryS): 5.1 ± 0.5 µM
Structure (SMILES): NC(=O)CN1C(=O)Cc2c([nH]c3ccc(Br)cc23)-c2ccc(Cl)cc21 [Compound 7]

IC50 ([1]; IC50 value, LiTryS): 12.5 ± 0.2 µM
Structure (SMILES): O=C(CN1C(=O)Cc2c([nH]c3ccc(Br)cc23)-c2ccc(Cl)cc21)N1CCN(c2ncccn2)CC1 [Compound 23]

% TryS inhibition at 30 µM, LiTryS [1]: 36.2 ± 3.6%
Structure (SMILES): CCOC(=O)CN1C(=O)Cc2c([nH]c3ccc(Br)cc23)-c2ccc(Cl)cc21 [Compound 5]

IC50 ([1]; read-out: IC50 value, LiTryS): 20.1 ± 1.5 µM
Structure (SMILES): O=C(CN1C(=O)Cc2c([nH]c3ccc(Br)cc23)-c2ccc(Cl)cc21)Nc1ncco1 [Compound 18]
